In ChEMBL document CHEMBL1124079, “Methotrexate analogues. 31. Meta and ortho isomers of aminopterin, compounds with a double bond in the side chain, and a novel analogue modified at the alpha-carbon: chemical and in vitro biological studies” (J Med Chem, 1988) one finds IC50 and inhibition data, which are given here for seven compounds.

The IC50 is the concentration needed to halve the response being measured. Low readings indicate higher potency, high ones lower potency. As usually defined, the inhibition is the drop in the measured response relative to a control, in per cent.

For test [1], the system named is L1210. Nature of the test: Growth inhibitory activity against cultured L1210 cells. It counts as functional, cell-based. The conditions noted are these: Mus musculus.
The target of test [2] is T1, Dihydrofolate reductase (Mus musculus, UniProt P00375).
T1 sequence (P00375 whole entry): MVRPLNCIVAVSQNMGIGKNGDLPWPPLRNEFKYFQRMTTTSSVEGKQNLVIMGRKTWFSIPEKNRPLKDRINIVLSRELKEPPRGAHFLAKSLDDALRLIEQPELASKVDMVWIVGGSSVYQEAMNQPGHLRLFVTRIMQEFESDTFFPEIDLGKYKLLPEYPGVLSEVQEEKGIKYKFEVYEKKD
The test is described as follows: Inhibitory activity against dihydrofolate reductase(DHFR). Summed up:
(§1)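 DHFR purified from L1210 murine leukemia cells by affinity chromatography on MTX-Sepharose, then used as the enzyme source for inhibitor titration; IC50 read from the enzyme-activity titration curve.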

Test [3] relates to L1210 ( R81). Nature of the test: Inhibition of the growth of the MTX-resistant L1210/R81 cell line. It is filed as functional, cell-based. The following applies: Mus musculus.
Test [4] deals with T1, Dihydrofolate reductase. The test is described as follows: Inhibitory activity against dihydrofolate reductase(DHFR) isolated from L1210 murine leukemia cells. It is filed as cell-free. In outline: as §1
The subject of test [5] is L1210. Nature of the test: Inhibitory activity against growth of mouse L1210 leukemia cells. It is filed as functional, cell-based.
Test [6] has as its target T2, Dihydrofolate reductase (Mus musculus) (UniProt P00375).
T2 sequence (whole entry): T1 sequence (P00375 whole entry)
Nature of the test: Inhibitory activity against dihydrofolate reductase(DHFR) isolated from L1210 murine leukemia cells at 50 uM. It counts as cell-free.

Test [7] concerns L1210. Nature of the test: Inhibitory activity against cultured L1210 cells. The following applies: Mus musculus.
The subject of test [8] is L1210 ( R81). The test is described as follows: Inhibitory activity against L1210/R81 cells. The conditions noted are these: Mus musculus. It is filed as functional, cell-based.
Test [9] has as its system L1210. The test is described as follows: Inhibitory activity against L1210 cells. The following applies: Mus musculus. It is filed as functional, cell-based.

As for `Nc1nc(N)c2nc(CNc3ccc(C(=O)NC(C/C=C/C(=O)O)C(=O)O)cc3)cnc2n1` (centres undefined), the 50% inhibitory concentration (IC50) in the test with L1210 [1] amounted to 0.031 µM; against Dihydrofolate reductase [2], 46 µM.
Regarding `CN(Cc1cnc2nc(N)nc(N)c2n1)c1ccc(C(=O)NC(C/C=C/C(=O)O)C(=O)O)cc1` (centres undefined), the IC50 in the test with L1210 [1] is 0.35 µM; in the test on L1210 ( R81) [3] it was greater than 300 µM; at Dihydrofolate reductase [2], 32 µM.
For `Nc1nc(N)c2nc(CNc3ccc(C(=O)N[C@@H](CCC(=O)O)C(=O)O)cc3)cnc2n1` [AMINOPTERIN], at Dihydrofolate reductase [4], half-maximal inhibition (IC50) was put at 0.002 µM.
As for `Nc1nc(N)c2nc(CNc3ccccc3C(=O)NC(CCC(=O)O)C(=O)O)cnc2n1` (centres undefined), the IC50 with L1210 [5] is 64 µM. Also, the inhibition in test [6] amounted to 20%.
Regarding `CN(Cc1cnc2nc(N)nc(N)c2n1)c1ccc(C(=O)N[C@@H](CCC(=O)O)C(=O)O)cc1` [METHOTREXATE], the IC50 in the test with L1210 [7] was determined as 0.005 µM.
For the compound `CN(Cc1cnc2nc(N)nc(N)c2n1)c1ccc(C(=O)N(CCC(=O)O)CC(=O)O)cc1`, the IC50 stood at 180 µM in the test on L1210 ( R81) [8], 12 µM with L1210 [9] and 0.038 µM on Dihydrofolate reductase [2].
With `Nc1nc(N)c2nc(CNc3cccc(C(=O)NC(CCC(=O)O)C(=O)O)c3)cnc2n1` (centres undefined), the IC50 with L1210 [5] was 1.5 µM; against Dihydrofolate reductase [4] it was 200 µM.
